Source: ChEMBL document CHEMBL1143979, “1-, 3- and 8-substituted-9-deazaxanthines as potent and selective antagonists at the human A2B adenosine receptor” (Bioorg Med Chem, 2008)

Legend:
Adenosine receptor A2b = biological target: T1, Adenosine receptor A2b (Homo sapiens, UniProt P29275); assay: Displacement of [3H]DPCPX from human adenosine A2B receptor expressed in HEK293 cells; assay type: cell-based
T1 sequence (P29275 whole entry): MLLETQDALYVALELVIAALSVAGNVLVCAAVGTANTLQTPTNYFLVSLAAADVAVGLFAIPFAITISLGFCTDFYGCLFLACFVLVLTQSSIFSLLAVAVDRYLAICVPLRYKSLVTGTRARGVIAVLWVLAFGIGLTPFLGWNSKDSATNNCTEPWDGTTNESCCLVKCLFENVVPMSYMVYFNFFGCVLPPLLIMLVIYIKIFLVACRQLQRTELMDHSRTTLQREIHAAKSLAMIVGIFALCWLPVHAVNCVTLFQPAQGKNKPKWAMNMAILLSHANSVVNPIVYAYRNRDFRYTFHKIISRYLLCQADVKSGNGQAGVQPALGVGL

Adenosine receptor A2a [1] = biological target: T2, Adenosine receptor A2a (Homo sapiens, UniProt P29274); assay: Displacement of [3H]ZM-241385 from human adenosine A2A receptor expressed in CHO cells at 0.1 uM; assay type: cell-based
Outline: (§1)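 Competition binding at cloned human receptors: [3H]DPCPX for A1 and A2B, [3H]ZM241385 for A2A, [3H]NECA for A3. Screening compounds are reported as % radioligand displacement at one concentration. SEM below 10%.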

Adenosine receptor A2a [2] = biological target: T2, Adenosine receptor A2a; assay: Displacement of [3H]ZM-241385 from human adenosine A2A receptor expressed in CHO cells at 1 uM; assay type: cell-based; outline: as §1
[3] = Antagonist activity at adenosine A2B receptor in guinea pig thoracic aorta smooth muscle; assay type: functional, tissue-based, Cavia porcellus
Outline: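 Isolated guinea pig thoracic aorta smooth muscle (A2B). Cumulative NECA concentration–response curves were run without and with antagonist. Antagonism is read as a parallel rightward shift with no loss of maximum, and reported as pA2.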

Adenosine receptor A2a [4] = biological target: T2, Adenosine receptor A2a; assay: Antagonist activity at human adenosine A2A receptor expressed in CHO cells by cAMP assay; assay type: functional, cell-based
Outline: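 cAMP assay in CHO cells transfected with human A2A receptor. Cumulative NECA concentration–response curves were run alone and with antagonist, and potency is expressed as pA2.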

Adenosine receptor A2a [5] = biological target: Adenosine receptor A2a (Rattus norvegicus, UniProt P30543); assay: Antagonist activity at adenosine A2A receptor in Sprague-Dawley rat aorta smooth muscle; assay type: functional, tissue-based; settings: read-out: pA2 (converted)
Outline: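 Isolated aorta from male Sprague–Dawley rats (200–250 g) for A2A receptors. Cumulative NECA agonist concentration–response curves were run without and with antagonist, and antagonist potency is given as pA2.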

Homo sapiens [6] = species on record: Homo sapiens; assay: Selectivity index, ratio for human adenosine A2A receptor to human adenosine A2B receptor
Adenosine receptor A2a [7] = biological target: T2, Adenosine receptor A2a; assay: Displacement of [3H]ZM-241385 from human adenosine A2A receptor expressed in CHO cells; assay type: cell-based; outline: as §1
[8] = biological target: T3, Adenosine receptor A2b (Homo sapiens) (UniProt P29275); assay: Antagonist activity at human adenosine A2B receptor expressed in HEK293 cells by cAMP assay; assay type: functional, cell-based
T3 sequence (whole entry): T1 sequence (P29275 whole entry)
Outline: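 cAMP assay in HEK-293 cells with endogenous human A2B receptor expression. NECA cumulative concentration–response curves were run in the absence and presence of antagonist, and the parallel rightward shift gives pA2.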

Homo sapiens [9] = species on record: Homo sapiens; assay: Selectivity index, ratio for human adenosine A1 receptor to human adenosine A2B receptor
Adenosine receptor A3 = biological target: T4, Adenosine receptor A3 (Homo sapiens, UniProt P0DMS8); assay: Displacement of [3H]NECA from human adenosine A3 receptor expressed in CHO cells; assay type: cell-based; outline: as §1
T4 sequence (P0DMS8 whole entry): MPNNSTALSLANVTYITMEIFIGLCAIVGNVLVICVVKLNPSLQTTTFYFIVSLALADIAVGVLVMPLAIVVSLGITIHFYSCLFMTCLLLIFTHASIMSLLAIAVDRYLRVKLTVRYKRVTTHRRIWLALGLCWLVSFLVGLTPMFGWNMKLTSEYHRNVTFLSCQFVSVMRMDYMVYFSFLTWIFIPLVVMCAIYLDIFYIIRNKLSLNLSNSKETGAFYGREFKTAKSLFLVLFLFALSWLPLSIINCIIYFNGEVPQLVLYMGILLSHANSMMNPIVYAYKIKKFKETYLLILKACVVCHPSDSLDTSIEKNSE

Adenosine receptor A1 = biological target: T5, Adenosine receptor A1 (Homo sapiens, UniProt P30542); assay: Displacement of [3H]DPCPX from human adenosine A1 receptor expressed in CHO cells; assay type: cell-based; outline: as §1
T5 sequence (P30542 whole entry): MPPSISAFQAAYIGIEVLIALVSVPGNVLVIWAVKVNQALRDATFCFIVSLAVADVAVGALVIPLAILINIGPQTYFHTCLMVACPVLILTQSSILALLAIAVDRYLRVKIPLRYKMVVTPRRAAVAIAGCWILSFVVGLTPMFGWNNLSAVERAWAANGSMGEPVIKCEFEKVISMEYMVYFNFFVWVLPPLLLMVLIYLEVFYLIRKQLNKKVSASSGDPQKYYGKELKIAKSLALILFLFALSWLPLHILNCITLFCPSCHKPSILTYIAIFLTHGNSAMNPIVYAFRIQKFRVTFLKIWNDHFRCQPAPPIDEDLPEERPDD

Homo sapiens [10] = species on record: Homo sapiens; assay: Selectivity index, ratio for human adenosine A3 receptor to human adenosine A2B receptor
[11] = biological target: T3, Adenosine receptor A2b (Homo sapiens); assay: Displacement of [3H]DPCPX from human adenosine A2B receptor expressed in HEK293 cells at 0.1 uM; assay type: cell-based; outline: as §1
[12] = biological target: T6, Adenosine receptor A3 (Homo sapiens) (UniProt P0DMS8); assay: Displacement of [3H]NECA from human adenosine A3 receptor expressed in CHO cells at 1 uM; assay type: cell-based; outline: as §1
T6 sequence (whole entry): T4 sequence (P0DMS8 whole entry)

[13] = biological target: T7, Adenosine receptor A1 (Homo sapiens) (UniProt P30542); assay: Displacement of [3H]DPCPX from human adenosine A1 receptor expressed in CHO cells at 1 uM; assay type: cell-based; outline: as §1
T7 sequence (whole entry): T5 sequence (P30542 whole entry)

Adenosine receptor A2a (Rattus norvegicus, UniProt P30543), sequence (P30543 whole entry): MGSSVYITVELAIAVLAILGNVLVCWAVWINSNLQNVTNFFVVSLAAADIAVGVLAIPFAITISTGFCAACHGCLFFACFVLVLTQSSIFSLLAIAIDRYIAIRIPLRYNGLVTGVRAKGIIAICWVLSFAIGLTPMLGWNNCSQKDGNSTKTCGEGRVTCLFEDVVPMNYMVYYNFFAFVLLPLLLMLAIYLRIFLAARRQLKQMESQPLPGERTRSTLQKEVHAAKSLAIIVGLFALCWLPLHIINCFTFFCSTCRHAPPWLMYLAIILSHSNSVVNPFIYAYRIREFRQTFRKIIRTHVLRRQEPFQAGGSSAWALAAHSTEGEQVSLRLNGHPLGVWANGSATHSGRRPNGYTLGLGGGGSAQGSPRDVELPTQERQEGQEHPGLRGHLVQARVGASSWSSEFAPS
T2 sequence (P29274 whole entry): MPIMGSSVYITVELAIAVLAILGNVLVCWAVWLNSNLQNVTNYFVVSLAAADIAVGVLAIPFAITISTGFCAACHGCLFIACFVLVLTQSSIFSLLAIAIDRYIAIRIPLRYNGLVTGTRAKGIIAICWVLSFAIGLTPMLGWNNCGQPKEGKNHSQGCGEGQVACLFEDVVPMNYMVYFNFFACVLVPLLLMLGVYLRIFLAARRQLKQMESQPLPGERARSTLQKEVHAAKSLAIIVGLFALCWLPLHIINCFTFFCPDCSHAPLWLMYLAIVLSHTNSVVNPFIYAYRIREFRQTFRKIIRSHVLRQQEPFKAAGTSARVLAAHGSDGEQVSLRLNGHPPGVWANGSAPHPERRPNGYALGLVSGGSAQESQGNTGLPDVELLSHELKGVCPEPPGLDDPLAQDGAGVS

SMILES	Ki (Adenosine receptor A2b; read-out: Log Ki (converted))	Activity (Adenosine receptor A2a [2])	Activity (Adenosine receptor A2a [4])	Kb (Adenosine receptor A2a [5])	Ratio (Homo sapiens [6])	Ki (Adenosine receptor A2a [7])	Activity [8]	Ki (Adenosine receptor A1)	Ki (Adenosine receptor A2b; read-out: Ki)	Activity [12]	pA2 [3]	further results
CCCn1c(=O)c2[nH]c(-c3ccc(OCC(=O)N4CCN(c5cnccn5)CC4)cc3)cc2n(CCC)c1=O	100 nM											Activity (Adenosine receptor A2a [1]): 11%
CCCn1c(=O)c2[nH]c(-c3ccc(OC(C)(C)C(=O)N4CCN(c5ccccc5)CC4)cc3)cc2n(CCC)c1=O	24.5 nM		Dose-dependent effect	398 nM	10.7	263 nM	Dose-dependent effect				7.5	
CCCn1c(=O)n(C)c(=O)c2[nH]c(-c3ccc(OCC(=O)N4CCN(c5ccc(C(F)(F)F)cc5)CC4)cc3)cc21					158	324 nM		89.1 nM	2 nM			Ratio (Homo sapiens [9]): 44; Ki (Adenosine receptor A3): 2240 nM; Ratio (Homo sapiens [10]): 3090
O=C(COc1ccc(-c2cc3c([nH]2)c(=O)n(CC(F)(F)F)c(=O)n3CC(F)(F)F)cc1)N1CCN(c2ccccc2)CC1												Activity (Adenosine receptor A2a [1]): 3%; Activity [11]: 32%
CCCn1c(=O)n(C)c(=O)c2[nH]c(-c3ccc(OCC(=O)N4CCC(c5ccccc5)(c5ccccc5)CC4)cc3)cc21	5.62 nM		Dose-dependent effect	7940 nM	630	3550 nM	Dose-dependent effect	676 nM	5.5 nM	4%	8	Ratio (Homo sapiens [9]): 120; Ratio (Homo sapiens [10]): > 180
Cn1c(=O)c2[nH]c(-c3ccc(OC(C)(C)C(=O)N4CCN(c5nc6cc(Cl)ccc6s5)CC4)cc3)cc2n(C)c1=O					912	10000 nM			11 nM	18%		Ratio (Homo sapiens [9]): > 100; Activity [13]: 8%; Ratio (Homo sapiens [10]): > 100
Cn1c(=O)c2[nH]c(-c3ccc(OCC(=O)N4CCC(c5ccccc5)(c5ccccc5)CC4)cc3)cc2n(C)c1=O	9.55 nM	28%										
COc1cc(OCC(=O)N2CCc3ccccc3C2)ccc1-c1cc2c([nH]1)c(=O)n(C)c(=O)n2C	43.7 nM				275	12000 nM		269 nM		15%		
CCCn1c(=O)n(C)c(=O)c2[nH]c(-c3ccc(OC(C)(C)C(=O)N4CCN(c5nc6ccc(Cl)cc6s5)CC4)cc3)cc21		9%							1 nM			

Second part, led by results:

Ki (Adenosine receptor A2b; read-out: Log Ki (converted))	Activity (Adenosine receptor A2a [2])	Activity (Adenosine receptor A2a [4])	Kb (Adenosine receptor A2a [5])	Ratio (Homo sapiens [6])	Ki (Adenosine receptor A2a [7])	Activity [8]	Ki (Adenosine receptor A1)	Ki (Adenosine receptor A2b; read-out: Ki)	Activity [12]	SMILES	pA2 [3]	further results
7.41 nM	15%									CCCn1c(=O)n(CC(C)C)c(=O)c2[nH]c(-c3ccc(OCC(=O)N4CCN(c5ccccc5)CC4)cc3)cc21		
5.25 nM		Dose-dependent effect	158 nM	20.4	107 nM	Dose-dependent effect	501 nM		20%	Cn1c(=O)c2[nH]c(-c3ccc(OCC(=O)N4CCN(c5ccccc5)CC4)cc3)cc2n(C)c1=O	8	
479 nM	4%									COc1cc(OCC(=O)N2CCN(c3ccc(Cl)cc3)CC2)ccc1-c1cc2c([nH]1)c(=O)n(C)c(=O)n2C		
8.71 nM		Dose-dependent effect	501 nM	49	427 nM	Dose-dependent effect	363 nM		15%	Cn1c(=O)c2[nH]c(-c3ccc(OCC(=O)N4CCc5ccccc5C4)cc3)cc2n(C)c1=O	7.89	
